Assays:
Settings in all cases: stereoisomer not certain
[1] = target: T1, UniProt Q8VF52
T1 sequence (whole entry): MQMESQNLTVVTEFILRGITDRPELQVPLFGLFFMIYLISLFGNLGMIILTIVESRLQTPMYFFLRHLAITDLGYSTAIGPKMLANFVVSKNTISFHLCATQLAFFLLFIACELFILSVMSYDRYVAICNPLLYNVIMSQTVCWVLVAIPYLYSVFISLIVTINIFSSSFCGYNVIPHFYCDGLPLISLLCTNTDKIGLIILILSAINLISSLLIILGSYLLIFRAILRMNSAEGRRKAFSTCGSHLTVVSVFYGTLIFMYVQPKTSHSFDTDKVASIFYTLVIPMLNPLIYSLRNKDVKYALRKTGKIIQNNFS
Summary of the method: (§1)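 Each entry records the cell line, G-protein, co-transfected protein and tags used. Methods varied with the source, often transient luciferase assays in mammalian cell lines. A receptor–molecule pair is called responsive (active) if the original authors judged its signal statistically different from baseline and non-responsive (inactive) otherwise.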

[2] = target: T2, UniProt Q8VFM8
T2 sequence (whole entry): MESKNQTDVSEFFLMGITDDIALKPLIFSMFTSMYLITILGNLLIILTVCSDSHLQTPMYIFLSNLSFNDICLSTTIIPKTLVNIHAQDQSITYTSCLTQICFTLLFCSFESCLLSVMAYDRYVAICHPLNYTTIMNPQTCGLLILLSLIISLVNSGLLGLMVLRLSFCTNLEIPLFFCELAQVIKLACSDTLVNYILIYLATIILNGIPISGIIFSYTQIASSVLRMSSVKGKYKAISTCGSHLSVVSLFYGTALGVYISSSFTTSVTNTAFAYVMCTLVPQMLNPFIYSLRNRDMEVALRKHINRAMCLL
Summary of the method: as §1

[3] = target: T3, UniProt Q8VFP5
T3 sequence (whole entry): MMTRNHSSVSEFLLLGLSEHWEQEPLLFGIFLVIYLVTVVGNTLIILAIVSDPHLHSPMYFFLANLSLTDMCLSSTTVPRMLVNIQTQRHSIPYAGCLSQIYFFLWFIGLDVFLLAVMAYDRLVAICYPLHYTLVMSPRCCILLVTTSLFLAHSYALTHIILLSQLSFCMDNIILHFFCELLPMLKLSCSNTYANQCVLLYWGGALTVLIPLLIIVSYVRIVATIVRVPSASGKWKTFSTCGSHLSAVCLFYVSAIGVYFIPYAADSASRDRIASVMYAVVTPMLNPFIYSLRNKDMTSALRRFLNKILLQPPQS
Summary of the method: as §1

[4] = target: T4, UniProt Q8VG01
T4 sequence (whole entry): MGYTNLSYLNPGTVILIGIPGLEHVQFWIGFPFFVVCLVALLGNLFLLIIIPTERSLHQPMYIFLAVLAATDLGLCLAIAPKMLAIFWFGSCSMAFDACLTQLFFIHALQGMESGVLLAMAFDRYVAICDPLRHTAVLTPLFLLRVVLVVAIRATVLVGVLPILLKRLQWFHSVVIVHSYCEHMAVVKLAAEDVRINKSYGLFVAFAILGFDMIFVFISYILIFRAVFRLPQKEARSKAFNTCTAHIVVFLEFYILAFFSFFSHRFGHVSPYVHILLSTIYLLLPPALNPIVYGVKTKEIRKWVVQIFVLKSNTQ
Summary of the method: as §1

[5] = target: T5, UniProt Q8VG27
T5 sequence (whole entry): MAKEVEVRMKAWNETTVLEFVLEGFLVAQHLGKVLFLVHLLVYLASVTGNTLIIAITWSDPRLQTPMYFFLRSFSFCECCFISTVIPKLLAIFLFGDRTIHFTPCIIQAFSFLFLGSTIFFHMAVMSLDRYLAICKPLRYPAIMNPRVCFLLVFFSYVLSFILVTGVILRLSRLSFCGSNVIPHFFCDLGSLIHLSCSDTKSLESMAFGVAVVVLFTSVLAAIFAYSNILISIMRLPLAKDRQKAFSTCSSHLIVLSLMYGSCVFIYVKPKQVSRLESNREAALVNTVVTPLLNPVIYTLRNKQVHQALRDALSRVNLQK
Summary of the method: as §1

[6] = target: T6, UniProt Q8VG53
T6 sequence (whole entry): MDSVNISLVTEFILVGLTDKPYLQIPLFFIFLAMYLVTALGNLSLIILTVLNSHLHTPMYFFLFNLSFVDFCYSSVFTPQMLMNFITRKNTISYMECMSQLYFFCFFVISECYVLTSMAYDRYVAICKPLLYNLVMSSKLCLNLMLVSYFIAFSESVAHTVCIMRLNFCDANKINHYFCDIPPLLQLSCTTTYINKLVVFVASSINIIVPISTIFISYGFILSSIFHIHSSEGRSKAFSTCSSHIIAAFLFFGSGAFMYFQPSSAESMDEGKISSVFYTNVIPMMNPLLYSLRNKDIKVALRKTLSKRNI
Summary of the method: as §1

[7] = target: T7, UniProt Q8VG64
T7 sequence (whole entry): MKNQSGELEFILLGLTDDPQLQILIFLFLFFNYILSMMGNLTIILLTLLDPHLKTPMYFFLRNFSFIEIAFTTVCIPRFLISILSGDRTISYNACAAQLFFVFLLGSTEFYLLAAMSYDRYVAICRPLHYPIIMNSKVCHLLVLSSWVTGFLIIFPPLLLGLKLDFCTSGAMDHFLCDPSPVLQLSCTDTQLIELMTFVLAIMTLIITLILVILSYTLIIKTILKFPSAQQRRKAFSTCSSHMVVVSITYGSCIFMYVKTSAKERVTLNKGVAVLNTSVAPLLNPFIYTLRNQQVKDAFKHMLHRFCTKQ
Summary of the method: as §1

[8] = target: T8, UniProt Q8VGB9
T8 sequence (whole entry): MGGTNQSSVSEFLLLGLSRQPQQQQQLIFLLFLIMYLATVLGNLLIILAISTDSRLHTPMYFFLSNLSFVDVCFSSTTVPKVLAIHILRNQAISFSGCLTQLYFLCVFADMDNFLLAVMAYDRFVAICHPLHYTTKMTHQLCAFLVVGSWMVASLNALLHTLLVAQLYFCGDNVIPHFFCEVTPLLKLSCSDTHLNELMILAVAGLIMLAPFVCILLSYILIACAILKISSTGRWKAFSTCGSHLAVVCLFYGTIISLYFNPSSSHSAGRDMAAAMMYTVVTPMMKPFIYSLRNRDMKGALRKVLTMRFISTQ
Summary of the method: as §1

[9] = target: T9, UniProt Q8VGC6
T9 sequence (whole entry): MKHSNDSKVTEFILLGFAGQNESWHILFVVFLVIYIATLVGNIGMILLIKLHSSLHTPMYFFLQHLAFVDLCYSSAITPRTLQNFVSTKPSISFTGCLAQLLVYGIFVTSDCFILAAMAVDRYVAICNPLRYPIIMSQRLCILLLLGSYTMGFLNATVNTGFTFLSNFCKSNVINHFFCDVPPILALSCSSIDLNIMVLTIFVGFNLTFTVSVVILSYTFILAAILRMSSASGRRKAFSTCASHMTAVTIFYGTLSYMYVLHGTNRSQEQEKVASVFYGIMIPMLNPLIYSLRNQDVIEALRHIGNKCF
Summary of the method: as §1

[10] = target: T10, UniProt Q8VGJ3
T10 sequence (whole entry): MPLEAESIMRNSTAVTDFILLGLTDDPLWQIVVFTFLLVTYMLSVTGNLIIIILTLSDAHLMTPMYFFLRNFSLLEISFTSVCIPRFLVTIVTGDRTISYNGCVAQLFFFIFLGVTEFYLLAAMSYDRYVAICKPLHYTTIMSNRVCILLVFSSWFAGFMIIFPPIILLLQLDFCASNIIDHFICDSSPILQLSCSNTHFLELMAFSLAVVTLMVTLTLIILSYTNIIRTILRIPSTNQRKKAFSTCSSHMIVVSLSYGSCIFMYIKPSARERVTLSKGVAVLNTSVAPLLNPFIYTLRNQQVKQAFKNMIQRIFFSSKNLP
Summary of the method: as §1

[11] = target: UniProt Q8VG28
Sequence of UniProt Q8VG28 (Q8VG28 as listed by the source): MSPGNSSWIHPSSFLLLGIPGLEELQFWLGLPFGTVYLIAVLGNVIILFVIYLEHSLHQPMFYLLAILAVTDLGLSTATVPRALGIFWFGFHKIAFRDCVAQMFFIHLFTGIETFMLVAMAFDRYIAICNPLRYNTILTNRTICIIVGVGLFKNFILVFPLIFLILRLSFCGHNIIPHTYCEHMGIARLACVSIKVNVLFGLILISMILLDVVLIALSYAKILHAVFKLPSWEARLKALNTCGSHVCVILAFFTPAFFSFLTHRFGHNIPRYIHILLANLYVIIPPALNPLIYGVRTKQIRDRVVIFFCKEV
Summary of the method: as §1

Measured: odorant receptor agonist call

CCCCCCC(Br)C(=O)O (stereo unspecified)
active: [4]
inactive: [1] | [2] | [3] | [5] | [6] | [7] | [8] | [9] | [10]

CC(C=O)Cc1ccc2c(c1)OCO2 (stereo unspecified)
inactive: [1] | [2] | [3] | [4] | [5] | [6] | [7] | [8] | [10]
active: [9]

O=C(O)CCCCCCCBr
active: [11]

From the M2OR odorant receptor database
